Measurements: ChEMBL document CHEMBL1148462, “A novel class of phosphonate nucleosides. 9-[(1-phosphonomethoxycyclopropyl)methyl]guanine as a potent and selective anti-HBV agent” (J Med Chem, 2004)

Tests used:
HepG2 [1] = experiment: Cytotoxic activity in HepG2 2.2.15 cell line; type: functional; conditions: Homo sapiens
HepG2 [2] = experiment: (§1) Compound tested for anti-HBV (hepatitis B virus) activity in HepG2 2.2.15 cell line; type: functional, cell-based; conditions: Homo sapiens
How it was run: (§2)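 HBV-producing HepG2 2.2.15 cells cultured in DMEM/10% FBS with 400 μg/mL G418, seeded at 1.5 × 10⁴ cells/well and grown 2 days to 80–90% confluence. Medium then switched to 2% FBS. Compounds at 0–100 μM (fivefold steps) added every other day for 9 days. Day-10 supernatant boiled, serially diluted and HBV DNA quantified by TaqMan real-time PCR (40 cycles) to derive EC50.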

HepG2 [3] = experiment: as §1; type: functional; conditions: Homo sapiens; how it was run: as §2
[4] = Oral bioavailability in rat; type: ADME, organism-based; conditions: in vivo
Human alphaherpesvirus 1 = experiment: […] of herpes simplex virus (HSV-1)
[5] = test system: Human immunodeficiency virus 1; experiment: Concentration required for inhibition of replication of human immunodeficiency virus (HIV-1); type: functional

Row | EC50 (HepG2 [2]) [µM] | bioavailability [4] [%] | SMILES | CC50 (HepG2 [1]) [µM] | EC80 (HepG2 [3]) [µM] | Inhibition (Human alphaherpesvirus 1) [µM] | Inhibition [5] [µM]
1 | > 30 | – | CCNc1nc(N)nc2c1ncn2CC1(OCP(=O)(O)O)CC1 | > 1000 | – | – | –
2 | 0.5 | – | CCOc1nc(N)nc2c1ncn2CC1(OCP(=O)(O)O)CC1 | > 1000 | 3 | – | –
3 | 8 | – | Nc1ncnc2c1ncn2CC1(OCP(=O)(O)O)CC1 | > 1000 | – | – | –
4 | > 30 | – | Cc1cn(CC2(OCP(=O)(O)O)CC2)c(=O)[nH]c1=O | > 1000 | – | – | –
5 | 1.5 | – | Nc1nc(Cl)c2ncn(CC3(OCP(=O)(O)O)CC3)c2n1 | > 1000 | 7.5 | – | –
6 | 8 | – | Cc1nc(N)nc2c1ncn2CC1(OCP(=O)(O)O)CC1 | > 1000 | – | – | –
7 | 4 | > 5 | Nc1ncc2ncn(CC3(OCP(=O)(O)O)CC3)c2n1 [BESIFOVIR] | > 1000 | – | – | –
8 | 0.5 | – | Nc1nc(O)c2ncn(CC3(OCP(=O)(O)O)CC3)c2n1 [LB80317] | > 1000 | 2.3 | > 30 | > 30

Row | SMILES | EC50 (HepG2 [2]) [µM] | bioavailability [4] [%] | CC50 (HepG2 [1]) [µM] | EC80 (HepG2 [3]) [µM] | Inhibition (Human alphaherpesvirus 1) [µM] | Inhibition [5] [µM]
9 | Nc1ncnc2c1ncn2CCOCP(=O)(O)O [ADEFOVIR] | 2 | – | – | 44 | – | –
